For this test, the target named is Serine/threonine-protein phosphatase PP1-gamma catalytic subunit (Homo sapiens, UniProt P36873). Put plainly: Inhibition of PP1gamma by firefly bioluminescence assay. Put shortly: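 Recombinant PP1c (E. coli-expressed), concentration set by titration, diluted to 40 nM in Tris–HCl (pH 8.43) with 0.15% BSA and 4.0 mM DTT (DTT omitted for disulfide-containing probes). Inhibitor diacid (0–40 µM stock dilutions; 0–10 µM in assay) premixed with enzyme. Luciferin phosphate (40 µM, 5 µL) is added. After 6 min, released luciferin is read on an immobilized-luciferase column with photon counting, in triplicate. Ki is fitted with a tight-binding model.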
Serine/threonine-protein phosphatase PP1-gamma catalytic subunit, sequence (P36873 whole entry): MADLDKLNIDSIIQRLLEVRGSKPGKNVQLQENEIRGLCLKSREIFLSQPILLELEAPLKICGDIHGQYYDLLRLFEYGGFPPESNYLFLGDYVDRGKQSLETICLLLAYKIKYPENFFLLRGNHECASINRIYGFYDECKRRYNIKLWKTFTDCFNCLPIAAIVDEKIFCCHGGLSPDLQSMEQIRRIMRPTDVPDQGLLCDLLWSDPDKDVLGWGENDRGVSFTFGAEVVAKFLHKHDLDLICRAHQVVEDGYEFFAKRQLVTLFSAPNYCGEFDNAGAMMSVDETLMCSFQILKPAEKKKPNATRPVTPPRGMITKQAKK
As to `COc1cc(C2(C(F)(F)F)N=N2)ccc1C(=O)NCCNC(=O)CO/N=C(\C)[C@@H](C)CC[C@@H]1O[C@@]2(CC[C@H]1C)CC[C@H](C)[C@H]([C@H](C)CC[C@H](O)[C@H](C)C(=O)C[C@@H](O)[C@H](OC)[C@H](OC(=O)C[C@@H](O)/C(C(=O)O)=C(\C)C(=O)O)C(C)C)O2`, the Ki was determined as 213 nM.
Take `CO[C@@H]([C@H](O)CC(=O)[C@@H](C)[C@@H](O)CC[C@@H](C)[C@@H]1O[C@]2(CC[C@@H](C)[C@H](CC[C@H](C)/C(C)=N\OCC(=O)Nc3cccc(C(=O)c4ccccc4)c3)O2)CC[C@@H]1C)[C@H](OC(=O)C[C@@H](O)/C(C(=O)O)=C(\C)C(=O)O)C(C)C`: the affinity, expressed as Ki, was 32.5 nM.
With `CO[C@@H]([C@H](O)CC(=O)[C@@H](C)[C@@H](O)CC[C@@H](C)[C@@H]1O[C@]2(CC[C@@H](C)[C@H](CC[C@H](C)/C(C)=N\OCC(=O)NCCNC(=O)c3ccc(F)c(N=[N+]=[N-])c3)O2)CC[C@@H]1C)[C@H](OC(=O)C[C@@H](O)/C(C(=O)O)=C(\C)C(=O)O)C(C)C` the figure was 8.4 nM.
Next, `COc1cc(C2(C(F)(F)F)N=N2)ccc1C(=O)NCCNC(=O)CO/N=C(/C)[C@@H](C)CC[C@@H]1O[C@@]2(CC[C@H]1C)CC[C@H](C)[C@H]([C@H](C)CC[C@H](O)[C@H](C)C(=O)C[C@@H](O)[C@H](OC)[C@H](OC(=O)C[C@@H](O)/C(C(=O)O)=C(\C)C(=O)O)C(C)C)O2`: 49.7 nM.
Regarding `CO[C@@H]([C@H](O)CC(=O)[C@@H](C)[C@@H](O)CC[C@@H](C)[C@@H]1O[C@]2(CC[C@@H](C)[C@H](CC[C@H](C)/C(C)=N/OCC(=O)Nc3cccc(C(=O)c4ccccc4)c3)O2)CC[C@@H]1C)[C@H](OC(=O)C[C@@H](O)/C(C(=O)O)=C(\C)C(=O)O)C(C)C`, the Ki is 8 nM.
Next, `CO[C@@H]([C@H](O)CC(=O)[C@@H](C)[C@@H](O)CC[C@@H](C)[C@@H]1O[C@]2(CC[C@@H](C)[C@H](CC[C@H](C)/C(C)=N/OCC(=O)NCCSSCCNC(=O)c3ccc(F)c(N=[N+]=[N-])c3)O2)CC[C@@H]1C)[C@H](OC(=O)C[C@@H](O)/C(C(=O)O)=C(\C)C(=O)O)C(C)C`: 19.6 nM.
Next, `CO[C@@H]([C@H](O)CC(=O)[C@@H](C)[C@@H](O)CC[C@@H](C)[C@@H]1O[C@]2(CC[C@@H](C)[C@H](CC[C@H](C)/C(C)=N/OCC(=O)NCCCNC(=O)c3ccc(F)c(N=[N+]=[N-])c3)O2)CC[C@@H]1C)[C@H](OC(=O)C[C@@H](O)/C(C(=O)O)=C(\C)C(=O)O)C(C)C`: 3.4 nM.
Next, `CO[C@@H]([C@H](O)CC(=O)[C@@H](C)[C@@H](O)CC[C@@H](C)[C@@H]1O[C@]2(CC[C@@H](C)[C@H](CC[C@H](C)/C(C)=N/OCC(=O)NCCNC(=O)c3ccc(F)c(N=[N+]=[N-])c3)O2)CC[C@@H]1C)[C@H](OC(=O)C[C@@H](O)/C(C(=O)O)=C(\C)C(=O)O)C(C)C`: 17.3 nM; `CO[C@@H]([C@H](O)CC(=O)[C@@H](C)[C@@H](O)CC[C@@H](C)[C@@H]1O[C@]2(CC[C@@H](C)[C@H](CC[C@H](C)/C(C)=N\OCC(=O)NCCSSCCNC(=O)c3ccc(F)c(N=[N+]=[N-])c3)O2)CC[C@@H]1C)[C@H](OC(=O)C[C@@H](O)/C(C(=O)O)=C(\C)C(=O)O)C(C)C`: 23.9 nM; `CO[C@@H]([C@H](O)CC(=O)[C@@H](C)[C@@H](O)CC[C@@H](C)[C@@H]1O[C@]2(CC[C@@H](C)[C@H](CC[C@H](C)C(C)=O)O2)CC[C@@H]1C)[C@H](OC(=O)C[C@@H](O)/C(C(=O)O)=C(\C)C(=O)O)C(C)C` [TAUTOMYCIN DIACID]: 4.5 nM.
